{"source": "ChEMBL document CHEMBL3400062", "about": "“Synthesis of novel C5-curcuminoid-fatty acid conjugates and mechanistic investigation of their anticancer activity” (Bioorg Med Chem Lett, 2015)", "key": {"COLO 205 [1]": {"tested_on": "COLO 205", "assay": "Induction of mitochondrial membrane permeabilization in human COLO205 cells at 46 ug/ml by JC1 dye based staining method (reference value: 14%)", "assay_type": "functional", "how_it_was_run": "(§1)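 COLO-205 cells, 1×10^6 per sample, exposed under the same conditions and controls as the annexin assay (camptothecin, DMSO). Then labelled with JC-1 at 200 μg/ml and scored for % cells with permeabilized mitochondrial membranes. Triplicate.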"}, "[2]": {"molecular_target": "T1, DNA topoisomerase 1 (Homo sapiens) (UniProt P11387)", "T1 sequence (whole entry)": "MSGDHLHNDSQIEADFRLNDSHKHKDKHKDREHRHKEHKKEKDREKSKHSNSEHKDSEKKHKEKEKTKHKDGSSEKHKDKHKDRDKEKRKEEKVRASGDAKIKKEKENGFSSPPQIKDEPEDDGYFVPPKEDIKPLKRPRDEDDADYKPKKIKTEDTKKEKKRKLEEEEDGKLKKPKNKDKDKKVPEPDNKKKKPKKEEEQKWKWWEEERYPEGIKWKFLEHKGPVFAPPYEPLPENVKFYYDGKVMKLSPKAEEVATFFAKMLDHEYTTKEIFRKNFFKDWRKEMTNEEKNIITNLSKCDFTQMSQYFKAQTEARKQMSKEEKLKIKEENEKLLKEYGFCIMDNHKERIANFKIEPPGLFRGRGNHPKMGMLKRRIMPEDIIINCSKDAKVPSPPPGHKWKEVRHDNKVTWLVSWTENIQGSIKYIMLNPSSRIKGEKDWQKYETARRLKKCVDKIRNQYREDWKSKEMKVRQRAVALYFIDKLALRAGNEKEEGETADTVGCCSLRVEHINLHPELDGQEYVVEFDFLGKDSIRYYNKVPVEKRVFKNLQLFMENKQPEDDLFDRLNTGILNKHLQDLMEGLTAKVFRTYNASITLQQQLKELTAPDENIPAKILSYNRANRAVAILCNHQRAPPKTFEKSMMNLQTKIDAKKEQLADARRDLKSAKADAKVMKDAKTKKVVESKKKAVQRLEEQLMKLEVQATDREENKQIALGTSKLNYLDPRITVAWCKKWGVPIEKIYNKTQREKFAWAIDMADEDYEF", "assay": "Inhibition of human DNA topoisomerase 1 using pHOT1 supercoiled DNA substrate incubated for 30 mins by ethidium bromide staining based gel electrophoresis method", "how_it_was_run": "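Human DNA topoisomerase I kit with pHOT1 supercoiled DNA substrate. Compounds dissolved in 50% DMSO and tested at 10–1,500 μg/mL. Reactions run 30 min at 37°C, stopped with 10% SDS, then proteinase K 0.05 mg/mL for 15 min at 37°C. Products resolved on 1% agarose gel at 72V, stained with ethidium bromide 1 h, destained 30 min. Triplicate.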"}, "PBMC": {"tested_on": "PBMC", "assay": "Cytotoxicity against human PBMC after 3 days by MTT assay", "assay_type": "cell-based", "settings": "72 h", "how_it_was_run": "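PBMCs from healthy volunteers cultured in IL-2-supplemented medium, seeded at 4×10^5–5×10^4 cells/well. Compounds added at final 2–100 µg/mL. Incubation 3 days at 37°C, humidified 5% CO2, then MTT read-out. IC50 is the concentration giving 50% viability, from dose-response curves. Triplicate, mean ± SEM.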"}, "COLO 205 [3]": {"tested_on": "COLO 205", "assay": "Induction of apoptosis in human COLO205 cells assessed as caspase-3 activation at 46 ug/ml by FLICA staining based method", "assay_type": "functional", "how_it_was_run": "(§2)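 COLO-205 cells exposed under the annexin assay conditions (24 h; camptothecin and DMSO controls). Cells harvested and stained with fluorescent labelled inhibitors of caspases (FLICA) for active caspase 3/7, scored as % positive cells. Triplicate.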"}, "[4]": {"molecular_target": "Nuclear factor NF-kappa-B complex (Homo sapiens) (UniProt Q00653+P19838+Q04206)", "sequence (P19838 whole entry, looked up)": "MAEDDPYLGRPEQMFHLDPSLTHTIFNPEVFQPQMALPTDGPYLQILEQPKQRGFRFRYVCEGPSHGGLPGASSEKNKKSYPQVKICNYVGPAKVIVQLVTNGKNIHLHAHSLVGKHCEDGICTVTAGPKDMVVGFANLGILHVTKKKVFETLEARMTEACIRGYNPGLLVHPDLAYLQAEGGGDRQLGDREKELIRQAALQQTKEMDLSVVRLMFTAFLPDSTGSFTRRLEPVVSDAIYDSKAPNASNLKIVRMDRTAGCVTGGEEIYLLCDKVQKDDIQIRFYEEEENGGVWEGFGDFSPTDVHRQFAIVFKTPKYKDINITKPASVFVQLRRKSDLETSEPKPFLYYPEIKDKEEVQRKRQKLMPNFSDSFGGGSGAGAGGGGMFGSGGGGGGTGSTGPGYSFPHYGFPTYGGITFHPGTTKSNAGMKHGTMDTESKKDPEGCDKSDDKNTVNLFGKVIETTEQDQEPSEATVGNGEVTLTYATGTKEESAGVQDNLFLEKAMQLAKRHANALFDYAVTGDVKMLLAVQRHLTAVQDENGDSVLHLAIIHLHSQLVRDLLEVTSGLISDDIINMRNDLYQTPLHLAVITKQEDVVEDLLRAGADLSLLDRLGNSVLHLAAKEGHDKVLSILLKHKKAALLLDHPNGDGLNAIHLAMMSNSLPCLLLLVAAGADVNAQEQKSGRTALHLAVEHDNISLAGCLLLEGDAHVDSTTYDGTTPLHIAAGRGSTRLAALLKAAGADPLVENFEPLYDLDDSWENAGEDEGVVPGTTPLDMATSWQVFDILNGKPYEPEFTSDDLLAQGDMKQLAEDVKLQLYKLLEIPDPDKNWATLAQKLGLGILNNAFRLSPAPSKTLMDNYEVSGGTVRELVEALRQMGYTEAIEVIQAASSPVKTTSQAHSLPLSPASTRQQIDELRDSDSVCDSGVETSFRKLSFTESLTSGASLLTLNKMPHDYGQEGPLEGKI", "sequence (Q00653 whole entry, looked up)": "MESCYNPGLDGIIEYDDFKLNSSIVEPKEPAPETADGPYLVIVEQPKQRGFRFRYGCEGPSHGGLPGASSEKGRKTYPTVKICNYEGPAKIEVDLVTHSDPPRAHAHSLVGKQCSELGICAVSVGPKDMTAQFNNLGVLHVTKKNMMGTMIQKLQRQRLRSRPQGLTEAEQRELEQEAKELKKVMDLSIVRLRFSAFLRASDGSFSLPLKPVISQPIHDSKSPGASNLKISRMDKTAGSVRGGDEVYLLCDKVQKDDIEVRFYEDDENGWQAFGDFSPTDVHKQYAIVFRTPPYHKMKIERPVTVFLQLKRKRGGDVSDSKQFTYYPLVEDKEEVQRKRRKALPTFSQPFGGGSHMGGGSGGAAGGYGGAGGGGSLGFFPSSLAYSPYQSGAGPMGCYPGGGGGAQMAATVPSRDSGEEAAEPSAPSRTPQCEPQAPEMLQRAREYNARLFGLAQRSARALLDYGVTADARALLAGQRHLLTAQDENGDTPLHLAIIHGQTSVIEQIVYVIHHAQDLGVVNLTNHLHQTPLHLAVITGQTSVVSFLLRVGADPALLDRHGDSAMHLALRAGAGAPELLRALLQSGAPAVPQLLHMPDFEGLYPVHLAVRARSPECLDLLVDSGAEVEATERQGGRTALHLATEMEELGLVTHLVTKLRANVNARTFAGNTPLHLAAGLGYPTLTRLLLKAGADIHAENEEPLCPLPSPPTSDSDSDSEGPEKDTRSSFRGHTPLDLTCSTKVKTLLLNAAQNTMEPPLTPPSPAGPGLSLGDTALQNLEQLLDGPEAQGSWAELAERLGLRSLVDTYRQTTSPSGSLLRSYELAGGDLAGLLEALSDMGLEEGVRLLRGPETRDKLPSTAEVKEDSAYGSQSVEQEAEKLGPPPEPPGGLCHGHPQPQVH", "sequence (Q04206 whole entry, looked up)": "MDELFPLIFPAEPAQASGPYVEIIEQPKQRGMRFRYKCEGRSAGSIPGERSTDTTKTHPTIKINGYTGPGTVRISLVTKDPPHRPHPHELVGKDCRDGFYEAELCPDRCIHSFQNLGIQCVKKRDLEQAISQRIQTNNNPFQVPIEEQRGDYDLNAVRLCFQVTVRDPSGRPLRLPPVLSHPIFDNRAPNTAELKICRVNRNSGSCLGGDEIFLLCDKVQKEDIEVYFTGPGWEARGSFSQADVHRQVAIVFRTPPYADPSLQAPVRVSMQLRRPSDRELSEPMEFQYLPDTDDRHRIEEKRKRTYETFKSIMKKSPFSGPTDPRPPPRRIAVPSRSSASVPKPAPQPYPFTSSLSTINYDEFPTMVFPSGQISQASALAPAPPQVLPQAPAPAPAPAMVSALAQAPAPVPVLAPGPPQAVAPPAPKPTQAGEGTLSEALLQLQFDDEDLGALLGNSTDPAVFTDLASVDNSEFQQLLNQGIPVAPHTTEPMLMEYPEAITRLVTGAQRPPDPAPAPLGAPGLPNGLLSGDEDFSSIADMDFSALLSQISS", "assay": "Inhibition of TNFalpha-induced nuclear factor-kappa-B (unknown origin) expressed in HEK293 cells pre-incubated for 16 hrs followed by TNFalpha stimulation for 6 hrs by luciferase reporter gene assay", "assay_type": "cell-based", "how_it_was_run": "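NFκB reporter HEK293 cells seeded at 30,000/well in assay medium without hygromycin B and allowed to reattach overnight at 37°C, 5% CO2. Compound dilutions added for 16 h (DMSO in untreated and cell-free controls). Mouse TNFα 5 ng/mL then added for 6 h. Cells lysed with one-step luciferase reagent about 15 min at room temperature, luminescence read. Non-linear regression; triplicate, mean ± SEM.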"}, "[5]": {"assay": "Cytotoxicity against human CCL229 cells after 3 days by MTT assay", "assay_type": "functional, cell-based", "settings": "CCL229, 72 h", "how_it_was_run": "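CCL-229 colon cancer cells grown in F12K medium (2 mM L-glutamine, 1500 mg/L sodium bicarbonate), seeded at 10,000 cells/well. Compounds added at final 5–500 µg/mL. Incubation 3 days at 37°C, humidified 5% CO2. Viability read by MTT. IC50 is the concentration giving 50% viability, taken from dose-response curves. Triplicate, mean ± SEM.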"}, "COLO 205 [6]": {"tested_on": "COLO 205", "assay": "Induction of apoptosis in human COLO205 cells at 46 ug/ml after 24 hrs by propidium iodide and annexin V staining method (reference value: 14.3%)", "assay_type": "functional"}, "COLO 205 [7]": {"tested_on": "COLO 205", "assay": "Induction of mitochondrial membrane permeabilization in human COLO205 cells at 3.5 ug/ml by JC1 dye based staining method (reference value: 14%)", "assay_type": "functional"}, "COLO 205 [8]": {"tested_on": "COLO 205", "assay": "Induction of apoptosis in human COLO205 cells assessed as caspase-3 activation at 3.5 ug/ml by FLICA staining based method", "assay_type": "functional", "how_it_was_run": "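COLO-205 cells treated as in the annexin assay (24 h exposure); cells harvested and stained with fluorescent labelled caspase inhibitors (FLICA) for active caspase 3/7; read as percent of cells with active caspase; triplicate runs.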"}, "COLO 205 [9]": {"tested_on": "COLO 205", "assay": "Induction of apoptosis in human COLO205 cells at 3.5 ug/ml after 24 hrs by propidium iodide and annexin V staining method (reference value: 14.3%)", "assay_type": "functional"}, "COLO 205 [10]": {"tested_on": "COLO 205", "assay": "Induction of apoptosis in human COLO205 cells at 7.4 ug/ml after 24 hrs by propidium iodide and annexin V staining method (reference value: 14.3%)", "assay_type": "functional"}, "COLO 205 [11]": {"tested_on": "COLO 205", "assay": "Induction of mitochondrial membrane permeabilization in human COLO205 cells at 7.4 ug/ml by JC1 dye based staining method (reference value: 14%)", "assay_type": "functional", "how_it_was_run": "as §1"}, "COLO 205 [12]": {"tested_on": "COLO 205", "assay": "Induction of apoptosis in human COLO205 cells assessed as caspase-3 activation at 7.4 ug/ml by FLICA staining based method", "assay_type": "functional", "how_it_was_run": "as §2"}}}
{"smiles": "CCCCCCCCCC(=O)Oc1cccc(/C=C/C(=O)/C=C/c2cccc(OC(=O)CCCCCCCCC)c2)c1", "values": [{"measurement": "Activity", "setting": "COLO 205 [1]", "result": 68, "unit": "%"}, {"measurement": "MIC", "setting": "[2]", "result": 50, "unit": "µg/mL"}, {"measurement": "IC50", "setting": "PBMC", "result": 35.9, "unit": "µg/mL"}, {"measurement": "Activity", "setting": "COLO 205 [3]", "result": 19.5, "unit": "%"}, {"measurement": "inhibition", "setting": "[4]", "result": "Dose-dependent effect"}, {"measurement": "IC50", "setting": "[5]", "result": 22.5, "unit": "µg/mL"}, {"measurement": "Activity", "setting": "COLO 205 [6]", "result": 27.5, "unit": "%"}]}
{"smiles": "CCCCCCCCCCCCCCCC(=O)Oc1cccc(/C=C2\\CCC/C(=C\\c3cccc(OC(=O)CCCCCCCCCCCCCCC)c3)C2=O)c1", "values": [{"measurement": "MIC", "setting": "[2]", "result": 250, "unit": "µg/mL"}, {"measurement": "IC50", "setting": "PBMC", "result": 36.3, "unit": "µg/mL"}, {"measurement": "IC50", "setting": "[5]", "result": 29.3, "unit": "µg/mL"}]}
{"smiles": "CCCCCCCCCCCCCCCC(=O)Oc1ccc(/C=C2\\CCC/C(=C\\c3ccc(OC(=O)CCCCCCCCCCCCCCC)c(OC)c3)C2=O)cc1OC", "values": [{"measurement": "IC50", "setting": "[5]", "result": 139, "unit": "µg/mL"}]}
{"smiles": "CCCCCCCCCC(=O)Oc1ccc(/C=C/C(=O)/C=C/c2ccc(OC(=O)CCCCCCCCC)cc2)cc1", "values": [{"measurement": "IC50", "setting": "[5]", "result": 180, "unit": "µg/mL"}]}
{"smiles": "CCCCCCCCCC(=O)Oc1ccc(/C=C/C(=O)/C=C/c2ccc(OC(=O)CCCCCCCCC)c(OC)c2)cc1OC", "values": [{"measurement": "IC50", "setting": "[5]", "result": 143, "unit": "µg/mL"}]}
{"smiles": "CCCCCCCCCCCCCCCC(=O)Oc1cccc(/C=C/C(=O)/C=C/c2cccc(OC(=O)CCCCCCCCCCCCCCC)c2)c1", "values": [{"measurement": "IC50", "setting": "[5]", "result": 113, "unit": "µg/mL"}]}
{"smiles": "CCCCCCCCCCCCCCCC(=O)Oc1cc(/C=C2\\CCC/C(=C\\c3ccc(OC)c(OC(=O)CCCCCCCCCCCCCCC)c3)C2=O)ccc1OC", "values": [{"measurement": "IC50", "setting": "[5]", "result": 130, "unit": "µg/mL"}]}
{"smiles": "CC[C@@]1(O)C(=O)OCc2c1cc1n(c2=O)Cc2cc3ccccc3nc2-1", "note": "[CAMPTOTHECIN]", "values": [{"measurement": "Activity", "setting": "COLO 205 [7]", "result": 48.5, "unit": "%"}, {"measurement": "Activity", "setting": "COLO 205 [8]", "result": 30, "unit": "%"}, {"measurement": "Activity", "setting": "COLO 205 [9]", "result": 29, "unit": "%"}]}
{"smiles": "COc1cc(/C=C/C(=O)CC(=O)/C=C/c2ccc(O)c(OC)c2)ccc1O", "note": "[CURCUMIN]", "values": [{"measurement": "Activity", "setting": "COLO 205 [10]", "result": 27.5, "unit": "%"}, {"measurement": "Activity", "setting": "COLO 205 [11]", "result": 23, "unit": "%"}, {"measurement": "IC50", "setting": "PBMC", "result": 12.3, "unit": "µg/mL"}, {"measurement": "inhibition", "setting": "[4]", "result": "Dose-dependent effect"}, {"measurement": "IC50", "setting": "[5]", "result": 26.8, "unit": "µg/mL"}, {"measurement": "Activity", "setting": "COLO 205 [12]", "result": 23.3, "unit": "%"}]}
{"smiles": "CCCCCCCCCCCCCCCC(=O)Oc1ccc(/C=C/C(=O)/C=C/c2ccc(OC(=O)CCCCCCCCCCCCCCC)c(OC)c2)cc1OC", "values": [{"measurement": "MIC", "setting": "[2]", "result": 100, "unit": "µg/mL"}, {"measurement": "IC50", "setting": "PBMC", "result": 40.6, "unit": "µg/mL"}, {"measurement": "IC50", "setting": "[5]", "result": 56.1, "unit": "µg/mL"}]}
{"smiles": "CCCCCCCCCC(=O)Oc1cc(/C=C/C(=O)/C=C/c2ccc(OC)c(OC(=O)CCCCCCCCC)c2)ccc1OC", "values": [{"measurement": "IC50", "setting": "[5]", "result": 66, "unit": "µg/mL"}]}
{"smiles": "CCCCCCCCCCCCCCCC(=O)Oc1cc(/C=C/C(=O)/C=C/c2ccc(OC)c(OC(=O)CCCCCCCCCCCCCCC)c2)ccc1OC", "values": [{"measurement": "IC50", "setting": "[5]", "result": 70.5, "unit": "µg/mL"}]}
